Screens: PubChem, Broad Institute
The list is not random: actives were taken first. Their share in the collection is about 1.9%.
XiGFP reactiv = activators of inactive X chromosome reactivation, primary screen, imaging, XiGFP fibroblasts, GFP high-content imaging, set 2 | XiGFP mouse fibroblasts, % GFP-positive cells imaging, 3 d; cells co-treated with 5-aza-dC sensitizer; scaled so ellipticine positive control = 100% | activation, % at 7.58 µM | 0.055% of 360,000 active;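 active = mean normalized replicate activation at least 10% and every replicate at or above 10%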;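 note: 0% = median of on-plate neutral control wells and 100% = ellipticine 6 µM median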
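Material: XiGFP fibroblasts, SV40-immortalized. Buffer or medium: DMEM plus 5-aza-dC sensitizer. Compound: single concentration per compound, delivered by pin transfer. Times: 3 days compound exposure. Controls: ellipticine 6 µM.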
CFTR F508del cor = F508del CFTR correction, initial screen, CFBE line, single point; activity (quench increase), % at 7.58 µM; 0.36% of 350,000 active; CFBE cells, YFP halide quenching; stimulated with forskolin plus potentiator P3; % fluorescence drop versus neutral controls; AID 720511, 2013;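 active = mean added fluorescence quench of at least 8% versus neutral control, with both replicates also reaching 8%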;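 note: cells transiently co-express mutant CFTR-F508del with the halide-sensitive YFP; corrector assay measuring rescue of mutant channel to the surface after 24 h compound exposure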
DENV2 CPE rescue = inhibitors of DENV2 cytopathic effect, primary screen, cell-based, plate reader, single concentration. DENV2-infected cells, cytopathic effect rescue. CPE inhibition, % at 9.99 µM. 1.7% of 350,000 active. AID 651640, 2012; in the data active = CPE inhibition above about 20%, passing the limit was not always enough; tested in BHK-21 cells;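 note: 0% = median of neutral control wells and 100% = median of positive control wells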
PGC1a acetyl inh = inhibitors of PGC1a acetylation signal, primary screen, cell-based, U2OS, AlphaScreen, inhibitor mode; AlphaScreen anti-acetyl-lysine; with virally co-expressed GCN5 acetyltransferase; inhibition, % at 15.6 µM; 0.17% of 350,000 active;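 active = every replicate shows inhibition of at least 40%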;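 note: 0% = neutral control wells and 100% = positive control wells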
FN deposit inh = inhibitors of fibronectin matrix deposition, primary screen, AH1F cells, Alexa488-fibronectin fluorescence, plate reader; AH1F fibroblasts, overnight; inhibition, % at 12.6 µM; 0.086% of 350,000 active; AID 743247, 2014;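 active = mean inhibition across replicates of 30% or more, regardless of how many single replicates reach that level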;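 note: positive control wells lacked labelled fibronectin entirely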
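Assay system: AH1F fibroblasts assembling fluorescent fibronectin matrix; Amount: 10000 AH1F cells per well; Buffer or medium: DMEM, 2% serum; Probe or stimulus: Alexa488-fibronectin, 24 nM final in well; Doses: single compound dose, delivered by pin transfer; Incubation: 1 h adhesion, overnight exposure; Measured by: fluorescence 485/525 nm; Read-out: fibronectin deposition inhibition.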
Cneo AK release = Cryptococcus neoformans cell lysis inducers, primary screen, AK release luminescence, single concentration; C. neoformans lysis, adenylate kinase release luminescence, 4 h; normalised: neutral wells 0, clomiphene wells 100; lysis activity, % at 15 µM; 0.2% of 360,000 active;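 active = mean lysis activity across replicates of at least 80%, whatever share of replicates individually reach that level; inactive = mean lysis activity below 80%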
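Test system: log-phase Cryptococcus neoformans yeast cells; Quantity: yeast cell density of 5 × 10^6 cells/mL; Buffer or medium: YPD; Doses: single compound concentration per well; Timing: 4 h at 37 °C static, read 1 h later; Measured by: AK luminescence; Read-out basis: lysis from increased AK signal; Control set: Clomiphene as positive control.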
Numbers without * were called inactive; ? = inconclusive; nt = not tested or not shown; ! = not confirmed by another sample.

SMILES | XiGFP reactiv | CFTR F508del cor | DENV2 CPE rescue | PGC1a acetyl inh | FN deposit inh | Cneo AK release
COCCNC(=O)C[C@@H]1CC[C@H]2[C@@H](COc3ccc(NC(=O)COC)cc3C(=O)N2C)O1 | 0 | 3 | ? | -1 | -16 | -1
Cc1cc(C2=NNC(=NC3CC3)SC2)c(C)n1-c1c(C)n(C)n(-c2ccccc2)c1=O | 0 | nt | nt | nt | -2 | nt
COc1ccc(C(CC(=O)N2CCCC(C)C2)c2c(O)cc(OC)cc2OC)cc1 (stereo not drawn) | 0 | -4 | 14 | 6 | -8 | -1
COc1ccc(-c2ccc([C@@H]3[C@H]4CN(C(=O)NC(C)C)CCCCN4[C@H]3CO)cc2)cc1 | 0 | -2 | -8 | -11 | nt | -1
C[C@@H]1CCCCO[C@H](CN(C)C(=O)Nc2ccc(C(F)(F)F)cc2)[C@@H](C)CN([C@@H](C)CO)C(=O)c2cc(NC(=O)Cc3ccccc3)ccc2O1 | 0 | -2 | 42* | 8 | nt | -8
C[C@H]1CN([C@@H](C)CO)S(=O)(=O)c2ccc(-c3cncnc3)cc2O[C@@H]1CN(C)Cc1cccnc1 | -1 | 4 | -7 | 16 | nt | 5
O=C(COC(=O)Cc1cccs1)Nc1cccc(S(=O)(=O)N2CCOCC2)c1 | 0 | -1 | 8 | 3 | -1 | nt
COC(=O)c1ccc([C@H]2CC(=O)O2)cc1 | 0 | 0 | 76* | -18 | 3 | 0
O=C(O)c1cc(=O)c2c(OCC(O)COc3cccc4oc(C(=O)O)cc(=O)c34)cccc2o1 | 0 | -2 | 26* | 2 | 2 | 1
O=C(C[C@H]1C=C[C@H](NC(=O)C2CC2)[C@H](CO)O1)NC1CCC1 | -1 | 0 | nt | 10 | -8 | nt
CC(=O)N(C)C[C@H]1OCc2ccccc2-c2c(n(C)c3ccccc23)C(=O)N([C@H](C)CO)C[C@H]1C | 0 | 1 | 34* | -2 | -11 | -1
O=C(Nc1cc(F)ccc1F)N1CCCCN2[C@H](CO)[C@H](c3ccc(-c4ccccc4)cc3)[C@H]2C1 | 0 | -4 | 62* | -46 | nt | 3
CCOC(=O)C1=CC[C@@H](c2ccc(OC)cc2)N(S(=O)(=O)c2ccc(C)cc2)[C@H]1CC | 0 | 3 | 13 | -90 | 8 | -3
Cc1ccc(S(=O)(=O)Nc2ccc3c(c2)C(=O)N([C@H](C)CO)C[C@H](C)[C@H](CN(C)CC2CC2)OCCCC[C@H](C)O3)cc1 | 0 | 1 | ? | 11 | -2 | -5
Cn1cccc1C(=O)OCC(=O)NCc1ccc2c(c1)OCO2 | 0 | 37* | -2 | 17 | -62 | 1
Cn1nc(-c2ccccn2)nc2c(=O)n(C)c(=O)nc1-2 | 0 | -16 | -8 | 80* | 13 | -4
CCn1c(SCC(N)=O)nc2sc3c(c2c1=O)CCCC3 | nt | nt | nt | 6 | nt | nt
COc1ccc([Si](C)(C)[C@H]2[C@H](CCO)O[C@@]3(C(=O)N(Cc4ccccc4)c4ccc(N5CCC5=O)cc43)[C@@H]2C)cc1 | nt | -1 | -4 | 5 | nt | 21
CC=Cc1ccc2n(c1=O)C[C@H]1[C@H](CO)[C@@H](C(=O)NCC)N(Cc3cccc(F)c3)[C@@H]21 (mixture of isomers) | 0 | 1 | -4 | nt | 1 | 18
CNC[C@@H]1Oc2c(NS(=O)(=O)c3ccc(C)cc3)cccc2C(=O)N([C@@H](C)CO)C[C@@H]1C | -1 | -2 | 3 | 6 | nt | 0
COc1ccc2c3c(n(C)c2c1)[C@@H](CO)N(Cc1cc(F)ccc1F)CC31CCN(C(=O)C2CC2)CC1 | 0 | 0 | 7 | -22 | nt | nt
O=C1NC(=S)SC1=Cc1ccc(F)cc1 | 0 | 4 | 1 | 12 | 2 | nt
C[C@@H]1CN([C@H](C)CO)C(=O)c2cc(N(C)C)ccc2O[C@@H]1CN(C)S(=O)(=O)c1ccccc1 | 0 | -1 | -1 | -2 | nt | 1
COc1ccc(CN(C)C[C@H]2OCCCC[C@@H](C)Oc3ccc(NC(=O)c4ccccc4)cc3C(=O)N([C@H](C)CO)C[C@@H]2C)cc1 | 0 | -1 | -2 | 13 | -2 | 102*!
